Results reported in paper PMC5492419 (ACS Central Science, 2017).

How the values were obtained:
human plasma HDLs = assay: Pre-beta HDL ELISA after incubating human plasma with peptide; type: biochemical; conditions: ELISA screen
Method in brief: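 Peptides were incubated with human plasma in vitro for 1 h. Pre-beta HDL was then quantified by ELISA and reported as the concentration of pre-beta HDL generated, as mean ± SD.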

[1] = tested on: mouse macrophage J774 cells; type: cell-based; conditions: 0.3 mg/mL peptide in human plasma, 2% apoB-depleted plasma, 4 h
Method in brief: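 Mouse macrophage J774 cells were incubated 4 h with 2% apoB-depleted plasma samples. The plasma was human plasma pre-treated with peptide at 0.3 mg/mL (~270 μM cyclic peptide), with a concentration range for one peptide. Efflux was expressed relative to vehicle-treated plasma, set as 0% efflux. Samples were run in quadruplicate and reported as mean ± SD. Peptide alone as acceptor was also tested against vehicle.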

human plasma HDL = assay: Human plasma remodeling, Western blot for human apoA-I; type: biochemical; conditions: Western blot, 0.4, 0.2, 0.1 mg/mL
Method in brief: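 Lipid-poor pre-beta HDL was then detected by Western blotting for human apoA-I. The positive control was a control peptide at 0.1 mg/mL, and the negative control was 10% sucrose.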

## wWwReQeR [compound 25]
Human plasma HDLs
  HDL remodeling activity (pre-beta HDL formation), in words: less active than peptide 21

## WlWrEqEr [compound 22]
Human plasma HDLs
  HDL remodeling activity (pre-beta HDL formation), in words: nearly identical

## wLwREQeR [compound 29]
Human plasma HDLs
  HDL remodeling activity (pre-beta HDL formation), in words: reduced

## wAOwReQeR [compound 24]
Human plasma HDLs
  HDL remodeling activity (pre-beta HDL formation), in words: less active than peptide 21

## wLWReQeR [compound 28]
Human plasma HDLs
  HDL remodeling activity (pre-beta HDL formation), in words: reduced

## Ac-wLwSeQsO-NH2 [compound 82]
[1]
  cholesterol efflux, in words: failed to remodel plasma HDL or promote cholesterol efflux
Human plasma HDL
  plasma HDL remodeling, in words: failed to remodel plasma HDL

## wLwErQrE [compound 30]
Human plasma HDLs
  HDL remodeling activity (pre-beta HDL formation), in words: dramatically reduced compared to 21
[1]
  cholesterol efflux, in words: dramatically reduced compared to that of 21

## pyLwKsKsK [compound 37]
Human plasma HDLs
  HDL remodeling activity (pre-beta HDL formation), in words: promoted HDL remodeling

## c[wL^MewSeQ^MesO] [compound 83]
[1]
  cholesterol efflux, in words: greatly diminished
Human plasma HDL
  plasma HDL remodeling, in words: greatly diminished

## wMeLwReMeQeR [peptide 27]
Human plasma HDLs
  HDL remodeling activity (pre-beta HDL formation), in words: greatly diminished compared to 21

## wNAwReQeR [compound 26]
Human plasma HDLs
  HDL remodeling activity (pre-beta HDL formation), in words: less active than peptide 21

## wHLwReQeR [compound 23]
Human plasma HDLs
  HDL remodeling activity (pre-beta HDL formation), in words: less active than peptide 21

## wLwReQeO [compound 18]
Human plasma HDLs
  HDL remodeling activity (pre-beta HDL formation), in words: essentially inactive
